Blank lines part the entries; values can stand above or below the molecule they belong to.
Legend:
Melanocortin receptor 4 [1] = biological target: T1, Melanocortin receptor 4 (Homo sapiens, UniProt P32245); experiment: Displacement of [125I]NDPMSH from human MC4R expressed in HEK293 cells; format: cell-based
[2] = AUC in CD1 mouse at 10 mg/kg, po; format: ADME, organism-based; parameters: dose 10 mg/kg, route oral; details: plasma
How it was run: (§1)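 CD-1 mice, three animals, dosed i.v. at 5 mg/kg and by oral gavage at 10 mg/kg. Plasma CL, Vd, t1/2, Cmax, Tmax, oral AUC and F% were derived. Brain concentrations and brain/plasma ratios at 1 and 4 h were taken from the i.v. dosing.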

[3] = Apparent permeability from apical to basolateral side of Caco-2 cells; format: ADME, cell-based; details: human
How it was run: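 Caco-2 monolayer permeability, with Papp measured in the apical-to-basolateral direction.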

Melanocortin receptor 4 [4] = biological target: T1, Melanocortin receptor 4; experiment: Antagonist activity at human MC4R expressed in HEK293 cells assessed as inhibition of alpha-MSH-stimulated cAMP production; format: functional, cell-based
[5] = Cmax in Sprague-Dawley rat at 10 mg/kg, po; format: ADME, organism-based; parameters: dose 10 mg/kg, route oral; details: in vivo
[6] = Oral bioavailability in Sprague-Dawley rat at 10 mg/kg, po; format: ADME, organism-based; details: in vivo
How it was run: (§2)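 Sprague–Dawley rats, three animals per route; i.v. dose 5 mg/kg and oral 10 mg/kg. Brain concentrations and brain/plasma ratios taken from the oral dosing at 1 and 4 h post-dose.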

[7] = Half life in Sprague-Dawley rat at 5 mg/kg, iv and 10 mg/kg, po; format: ADME, organism-based; details: in vivo
[8] = Clearance in Sprague-Dawley rat at 5 mg/kg, iv and 10 mg/kg, po; format: ADME, organism-based; details: in vivo
[9] = Volume of distribution in Sprague-Dawley rat at 5 mg/kg, iv and 10 mg/kg, po; format: ADME, organism-based; details: in vivo; how it was run: as §2
[10] = AUC in Sprague-Dawley rat at 10 mg/kg, po; format: ADME, organism-based; parameters: dose 10 mg/kg, route oral; details: plasma
[11] = Ratio of drug level in brain to plasma in Sprague-Dawley rat at 10 mg/kg, po after 1 hr; format: ADME, organism-based; parameters: dose 10 mg/kg, route oral; details: brain and plasma, read-out: BPR; how it was run: as §2
[12] = Ratio of drug level in brain to plasma in Sprague-Dawley rat at 10 mg/kg, po after 4 hrs; format: ADME, organism-based; parameters: dose 10 mg/kg, route oral; details: brain and plasma, read-out: BPR; how it was run: as §2
[13] = Drug level in Sprague-Dawley rat brain at 10 mg/kg, po after 4 hrs; format: ADME, organism-based; parameters: dose 10 mg/kg, route oral; details: read-out: Drug uptake
[14] = Distribution coefficient, log D by shake flask method; format: physicochemical; details: octanol/water
How it was run: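 LogD measured by the shake-flask method; described elsewhere in the paper as lipophilicity at pH 7.4.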

[15] = biological target: T2, Melanocyte-stimulating hormone receptor (Homo sapiens, UniProt Q01726); experiment: Displacement of [125I]NDPMSH from human MC1R expressed in HEK293 cells at 10 uM; format: cell-based
Target sequence in this assay (Q01726 whole entry, looked up): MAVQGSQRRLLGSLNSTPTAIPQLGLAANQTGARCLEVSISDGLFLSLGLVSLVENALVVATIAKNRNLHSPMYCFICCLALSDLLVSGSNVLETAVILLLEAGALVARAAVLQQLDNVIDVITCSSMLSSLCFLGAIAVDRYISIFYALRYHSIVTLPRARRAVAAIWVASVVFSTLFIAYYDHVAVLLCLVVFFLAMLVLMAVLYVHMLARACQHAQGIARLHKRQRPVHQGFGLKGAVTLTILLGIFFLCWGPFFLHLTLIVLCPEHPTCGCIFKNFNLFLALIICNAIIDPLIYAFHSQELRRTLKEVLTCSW

[16] = Tmax in Sprague-Dawley rat at 5 mg/kg, iv and 10 mg/kg, po; format: ADME, organism-based; details: in vivo; how it was run: as §2
Melanocortin receptor 5 = Melanocortin receptor 5 (Homo sapiens, UniProt P33032); experiment: Displacement of [125I]NDPMSH from human MC5R expressed in HEK293 cells; format: cell-based
Melanocortin receptor 5, sequence (P33032 whole entry): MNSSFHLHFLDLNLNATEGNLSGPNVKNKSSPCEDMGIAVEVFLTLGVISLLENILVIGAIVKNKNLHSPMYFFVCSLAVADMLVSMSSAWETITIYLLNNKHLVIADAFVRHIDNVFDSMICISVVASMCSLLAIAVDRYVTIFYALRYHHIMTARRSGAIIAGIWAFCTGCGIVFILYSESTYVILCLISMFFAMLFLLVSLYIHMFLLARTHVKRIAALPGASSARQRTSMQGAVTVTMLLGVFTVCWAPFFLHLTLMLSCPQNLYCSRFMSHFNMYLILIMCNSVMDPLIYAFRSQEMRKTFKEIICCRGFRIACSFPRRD

Melanocortin receptor 3 = Melanocortin receptor 3 (Homo sapiens, UniProt P41968); experiment: Displacement of [125I]NDPMSH from human MC3R expressed in HEK293 cells; format: cell-based
Melanocortin receptor 3, sequence (P41968 whole entry): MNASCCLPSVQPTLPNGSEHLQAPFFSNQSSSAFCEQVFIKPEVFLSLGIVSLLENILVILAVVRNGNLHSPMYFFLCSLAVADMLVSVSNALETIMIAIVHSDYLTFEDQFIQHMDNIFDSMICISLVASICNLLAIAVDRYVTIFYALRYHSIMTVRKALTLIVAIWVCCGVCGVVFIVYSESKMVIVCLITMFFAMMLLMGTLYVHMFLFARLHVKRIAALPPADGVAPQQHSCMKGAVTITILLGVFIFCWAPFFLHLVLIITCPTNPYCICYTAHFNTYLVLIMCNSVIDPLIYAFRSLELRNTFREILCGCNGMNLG

[17] = Drug level in Sprague-Dawley rat brain at 10 mg/kg, po after 1 hr; format: ADME, organism-based; parameters: dose 10 mg/kg, route oral; details: read-out: Drug uptake
[18] = Clearance in CD1 mouse at 5 mg/kg, iv; format: ADME, organism-based; parameters: dose 5 mg/kg, route intravenous; details: in vivo; how it was run: as §1
[19] = Ratio of drug level in brain to plasma in CD1 mouse at 5 mg/kg, iv after 1 hr; format: ADME, organism-based; parameters: dose 5 mg/kg, route intravenous; details: brain and plasma, read-out: BPR
[20] = Ratio of drug level in brain to plasma in CD1 mouse at 5 mg/kg, iv after 4 hrs; format: ADME, organism-based; parameters: dose 5 mg/kg, route intravenous; details: brain and plasma, read-out: BPR
[21] = Volume of distribution in CD1 mouse at 5 mg/kg, iv; format: ADME, organism-based; parameters: dose 5 mg/kg, route intravenous; details: in vivo
How it was run: (§3)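 CD-1 mice, three animals per route; single i.v. dose at 5 mg/kg and oral gavage at 10 mg/kg. Plasma PK parameters derived; brain concentrations and brain/plasma ratios taken from the i.v. dosing at 1 and 4 h.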

[22] = Bioavailability in CD1 mouse at 10 mg/kg, po; format: ADME, organism-based; details: in vivo; how it was run: as §1
[23] = Half life in CD1 mouse at 5 mg/kg, iv; format: ADME, organism-based; parameters: dose 5 mg/kg, route intravenous; details: in vivo; how it was run: as §1
[24] = Cmax in CD1 mouse at 10 mg/kg, po after 6 hrs; format: ADME, organism-based; parameters: dose 10 mg/kg, route oral; details: in vivo; how it was run: as §1
[25] = Drug level in CD1 mouse brain at 5 mg/kg, iv after 1 hr; format: ADME, organism-based; parameters: dose 5 mg/kg, route intravenous; details: read-out: Drug uptake; how it was run: as §1
[26] = Tmax in CD1 mouse at 10 mg/kg, po; format: ADME, organism-based; parameters: dose 10 mg/kg, route oral; details: in vivo; how it was run: as §3
[27] = Drug level in CD1 mouse brain at 5 mg/kg, iv after 4 hrs; format: ADME, organism-based; parameters: dose 5 mg/kg, route intravenous; details: read-out: Drug uptake; how it was run: as §1
[28] = Volume of distribution in Sprague-Dawley rat at 2.5 mg/kg, iv and 10 mg/kg, po; format: ADME, organism-based; details: in vivo
How it was run: (§4)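 Sprague–Dawley rats, three animals per route; i.v. given at 2.5 mg/kg and oral at 10 mg/kg; plasma PK parameters calculated from these dosings.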

[29] = Clearance in Sprague-Dawley rat at 2.5 mg/kg, iv and 10 mg/kg, po; format: ADME, organism-based; details: in vivo
How it was run: (§5)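 Sprague–Dawley rats, three animals, dosed i.v. at 2.5 mg/kg and orally at 10 mg/kg. CL and t1/2 were derived from the plasma profile.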

[30] = Half life in Sprague-Dawley rat at 2.5 mg/kg, iv and 10 mg/kg, po; format: ADME, organism-based; details: in vivo; how it was run: as §5
[31] = Tmax in Sprague-Dawley rat at 2.5 mg/kg, iv and 10 mg/kg, po; format: ADME, organism-based; details: in vivo; how it was run: as §4
[32] = biological target: T2, Melanocyte-stimulating hormone receptor; experiment: Displacement of [125I]NDPMSH from human MC1R expressed in HEK293 cells; format: cell-based
Target sequence in this assay (Q01726 whole entry): as the sequence (Q01726 whole entry, looked up) above

[33] = biological target: Growth hormone secretagogue receptor type 1 (Homo sapiens, UniProt Q92847); experiment: Agonist activity at GHSR; format: functional
Growth hormone secretagogue receptor type 1, sequence (Q92847 whole entry): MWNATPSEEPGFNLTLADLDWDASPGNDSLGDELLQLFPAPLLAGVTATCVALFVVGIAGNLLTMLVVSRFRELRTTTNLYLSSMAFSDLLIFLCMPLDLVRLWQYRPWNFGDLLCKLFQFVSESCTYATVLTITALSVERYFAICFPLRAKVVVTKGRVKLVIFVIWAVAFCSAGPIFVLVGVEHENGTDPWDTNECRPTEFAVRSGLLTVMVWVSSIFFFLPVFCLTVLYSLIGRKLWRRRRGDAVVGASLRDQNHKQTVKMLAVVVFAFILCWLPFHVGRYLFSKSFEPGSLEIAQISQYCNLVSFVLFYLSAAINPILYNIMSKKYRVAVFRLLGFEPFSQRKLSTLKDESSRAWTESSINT

T1 sequence (P32245 whole entry): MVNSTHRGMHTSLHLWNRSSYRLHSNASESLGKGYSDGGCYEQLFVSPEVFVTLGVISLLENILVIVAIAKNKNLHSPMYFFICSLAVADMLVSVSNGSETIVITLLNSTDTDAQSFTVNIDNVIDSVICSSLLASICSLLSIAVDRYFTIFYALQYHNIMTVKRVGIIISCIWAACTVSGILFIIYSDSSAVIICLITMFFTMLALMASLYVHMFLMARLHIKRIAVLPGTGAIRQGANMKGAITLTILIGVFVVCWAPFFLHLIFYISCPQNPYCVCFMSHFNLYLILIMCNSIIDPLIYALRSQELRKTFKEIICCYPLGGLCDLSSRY

SMILES: Cc1ccc([C@H](N)CC(C)C)c(N2CCN(C(=O)[C@H](C)Cc3ccc(Cl)cc3Cl)CC2)n1
Ki (Melanocortin receptor 4 [1]): 0.044 µM

SMILES: Cc1ccc(N2CCN(C(=O)[C@H](C)Cc3ccc(Cl)cc3)CC2)c([C@H](CC(C)C)NC(=O)CCN(C)C)c1
Cmax [5]: 196 ng/mL
bioavailability [6]: 19%
half-life [7]: 3.1 h
clearance [8]: 15 mL/min/kg
Vd [9]: 4.1 L/kg
AUC [10]: 2360 ng·h/mL
Kp at 1 h [11]: 0.2
Kp at 4 h [12]: 0.3
concentration at 4 h [13]: 36 ng/g
logD [14]: 2.4
Activity [15]: 34%
Tmax [16]: 5.3 h
Ki (Melanocortin receptor 5): 0.71 µM
Ki (Melanocortin receptor 4 [1]): 0.0037 µM
Ki (Melanocortin receptor 3): 2.8 µM
IC50 (Melanocortin receptor 4 [4]): 0.16 µM
concentration at 1 h [17]: 12 ng/g

SMILES: Cc1ccc([C@@H](CC(C)C)NC(=O)CCN(C)C)c(N2CCN(C(=O)[C@H](C)Cc3ccc(Cl)cc3Cl)CC2)n1
Vd [28]: 18.6 L/kg
Cmax [5]: 60 ng/mL
bioavailability [6]: 19.6%
clearance [29]: 64.9 mL/min/kg
AUC [10]: 517 ng·h/mL
Kp at 1 h [11]: 0.2
Kp at 4 h [12]: 0.2
concentration at 4 h [13]: 29 ng/g
logD [14]: 3.3
half-life [30]: 3.3 h
Ki (Melanocortin receptor 5): 1.2 µM
Ki (Melanocortin receptor 4 [1]): 0.0025 µM
Ki (Melanocortin receptor 3): 3.3 µM
Tmax [31]: 2 h
IC50 (Melanocortin receptor 4 [4]): 0.049 µM
concentration at 1 h [17]: 15 ng/g
Ki [32]: 6.4 µM

SMILES: COc1cc(Cl)ccc1CC(C)C(=O)N1CCN(c2ccc(C(F)(F)F)cc2[C@@H](N)CC(C)C)CC1 (stereo not given in full)
AUC [2]: 249 ng·h/mL
logD [14]: 4.5

SMILES: Cc1ccc(N2CCN(C(=O)[C@@H](Cc3ccc(Cl)cc3Cl)N3CCCC3=O)CC2)c([C@H](CC(C)C)NC(=O)CCN(C)C)c1
Cmax [5]: 40 ng/mL
bioavailability [6]: 8.7%
half-life [7]: 2.6 h
clearance [8]: 38.7 mL/min/kg
Vd [9]: 8.8 L/kg
AUC [10]: 393 ng·h/mL
Kp at 1 h [11]: 0.2
Kp at 4 h [12]: 0.3
concentration at 4 h [13]: 15 ng/g
logD [14]: 3.9
Tmax [16]: 4 h
concentration at 1 h [17]: 1.5 ng/g

SMILES: CC(C)C[C@H](NC(=O)CN)c1cccnc1N1CCN(C(=O)[C@H](C)Cc2ccc(Cl)cc2Cl)CC1
Ki (Melanocortin receptor 4 [1]): 0.039 µM

SMILES: CC(C)C[C@H](NCCN)c1cccc(F)c1N1CCN(C(=O)[C@@H](Cc2ccc(Cl)cc2Cl)N2CCCC2=O)CC1
Intrinsic activity [33]: 107%
Kp at 4 h [20]: 0.23
Papp A→B [3]: 2 ×10⁻⁶ cm/s
Cmax [24]: 552 ng/mL

More lines, now with the values ahead:

AUC [2]: 1760 ng·h/mL
Papp A→B [3]: 1.8 ×10⁻⁶ cm/s
IC50 (Melanocortin receptor 4 [4]): 0.57 µM
SMILES: Cc1ccc(N2CCN(C(=O)[C@H](C)Cc3ccc(Cl)cc3)CC2)c([C@@H](N)CC(C)C)c1

AUC [2]: 551 ng·h/mL
clearance [18]: 37.4 mL/min/kg
Kp at 1 h [19]: 0.07
Kp at 4 h [20]: 0.15
Vd [21]: 16.8 L/kg
bioavailability [22]: 12.6%
Ki (Melanocortin receptor 4 [1]): 0.006 µM
half-life [23]: 5.2 h
Cmax [24]: 288 ng/mL
concentration at 1 h [25]: 35 ng/g
Tmax [26]: 0.5 h
concentration at 4 h [27]: 14 ng/g
SMILES: CC(C)C[C@@H](NC(=O)CN)c1cccnc1N1CCN(C(=O)[C@H](C)Cc2ccc(Cl)cc2Cl)CC1

Ki (Melanocortin receptor 4 [1]): 0.036 µM
SMILES: CC(C)C[C@@H](N)c1cccnc1N1CCN(C(=O)C(C)Cc2ccc(Cl)cc2Cl)CC1 (stereo not given in full)

Ki (Melanocortin receptor 4 [1]): 0.26 µM
SMILES: CC(C)C[C@@H](N)c1cccnc1N1CCN(C(=O)CCc2ccc(Cl)cc2Cl)CC1

Ki (Melanocortin receptor 4 [1]): 0.075 µM
SMILES: CC(C)C[C@H](N)c1cc(C(F)(F)F)ccc1N1CCN(C(=O)CCc2ccc(Cl)cc2Cl)CC1

Ki (Melanocortin receptor 4 [1]): 0.89 µM
SMILES: CC(C)C[C@H](N)c1cccnc1N1CCN(C(=O)CCc2ccc(Cl)cc2Cl)CC1

AUC [2]: 687 ng·h/mL
Activity [15]: 18%
SMILES: CC(C)C[C@H](NC(=O)CN)c1cc(C(F)(F)F)ccc1N1CCN(C(=O)CCc2ccc(Cl)cc2Cl)CC1

— ChEMBL document CHEMBL1138325, “Design, synthesis, in vitro, and in vivo characterization of phenylpiperazines and pyridinylpiperazines as potent and selective antagonists of the melanocortin-4 receptor” (J Med Chem, 2007)
